From ChEMBL document CHEMBL3739286, “Betulinic acid derived hydroxamates and betulin derived carbamates are interesting scaffolds for the synthesis of novel cytotoxic compounds” (Eur J Med Chem, 2015)

Legend:
HT-29 = test: Cytotoxicity against human HT-29 cells after 96 hrs by SRB assay; format: functional, cell-based; details: HT-29, 96 h
Method in brief: (§1)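 Photometric sulforhodamine B read-out of antiproliferative effect after 96 h of continuous treatment; EC₅₀ values in µM, averaged from three independent experiments each run in triplicate; the assay cut-off is EC₅₀ > 30 µM. Human tumour lines are tested alongside nonmalignant mouse NIH 3T3 fibroblasts.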

[1] = Cytotoxicity against mouse NIH/3T3 cells after 96 hrs by SRB assay; format: cell-based, NIH3T3; details: Mus musculus, NIH3T3, 96 h; read-out: EC50; method in brief: as §1
A2780 = test: Cytotoxicity against human A2780 cells after 96 hrs by SRB assay; format: functional, cell-based; details: Homo sapiens, A2780, 96 h; read-out: EC50; method in brief: as §1
A549 = test: Cytotoxicity against human A549 cells after 96 hrs by SRB assay; format: functional, cell-based; details: Homo sapiens, A549, 96 h; read-out: EC50; method in brief: as §1
[2] = Cytotoxicity against human 518A2 cells after 96 hrs by SRB assay; format: functional, cell-based; details: Homo sapiens, 518A2, 96 h; read-out: EC50; method in brief: as §1
HeLa = test: Cytotoxicity against human HeLa cells after 96 hrs by SRB assay; format: functional, cell-based; method in brief: as §1
MCF7 = test: Cytotoxicity against human MCF7 cells after 96 hrs by SRB assay; format: functional, cell-based; details: Homo sapiens, MCF7, 96 h; read-out: EC50; method in brief: as §1

SMILES | EC50 (HT-29) | EC50 [1] | EC50 (A2780) | EC50 (A549) | EC50 [2] | EC50 (HeLa) | EC50 (MCF7)
C=C(C)[C@@H]1CC[C@]2(COC(=O)NCC)CC[C@]3(C)[C@H](CC[C@@H]4[C@@]5(C)CCC(=O)C(C)(C)[C@@H]5CC[C@]43C)[C@@H]12 | 11.5 µM | 4.6 µM | 8.3 µM | 20.3 µM | 16.6 µM | 13.4 µM | 19.7 µM
C=C(C)[C@@H]1CC[C@]2(COC(=O)NCCCCCC)CC[C@]3(C)[C@H](CC[C@@H]4[C@@]5(C)CC[C@H](OC(C)=O)C(C)(C)[C@@H]5CC[C@]43C)[C@@H]12 | > 30 µM | > 30 µM | > 30 µM | > 30 µM | > 30 µM | > 30 µM | > 30 µM
C=C(C)[C@@H]1CC[C@]2(COC(=O)Nc3ccccc3)CC[C@]3(C)[C@H](CC[C@@H]4[C@@]5(C)CCC(=O)C(C)(C)[C@@H]5CC[C@]43C)[C@@H]12 | > 30 µM | > 30 µM | > 30 µM | > 30 µM | > 30 µM | > 30 µM | > 30 µM
C=C(C)[C@@H]1CC[C@]2(COC(=O)Nc3ccccc3)CC[C@]3(C)[C@H](CC[C@@H]4[C@@]5(C)CC[C@H](OC(C)=O)C(C)(C)[C@@H]5CC[C@]43C)[C@@H]12 | > 30 µM | > 30 µM | > 30 µM | > 30 µM | > 30 µM | > 30 µM | > 30 µM
C=C(C)[C@@H]1CC[C@]2(COC(=O)NCCCC)CC[C@]3(C)[C@H](CC[C@@H]4[C@@]5(C)CC[C@H](OC(C)=O)C(C)(C)[C@@H]5CC[C@]43C)[C@@H]12 | > 30 µM | > 30 µM | > 30 µM | > 30 µM | > 30 µM | > 30 µM | > 30 µM
C=C(C)[C@@H]1CC[C@]2(COC(=O)NCCC)CC[C@]3(C)[C@H](CC[C@@H]4[C@@]5(C)CC[C@H](O)C(C)(C)[C@@H]5CC[C@]43C)[C@@H]12 | 16.3 µM | 7.3 µM | 10.6 µM | 14.2 µM | 15.9 µM | 9.4 µM | 15.5 µM
C=C(C)[C@@H]1CC[C@]2(COC(=O)Nc3ccccc3)CC[C@]3(C)[C@H](CC[C@@H]4[C@@]5(C)CC[C@H](O)C(C)(C)[C@@H]5CC[C@]43C)[C@@H]12 | 16.3 µM | 14.3 µM | 7.2 µM | > 30 µM | 23.9 µM | 11.5 µM | 24.6 µM
C=C(C)[C@@H]1CC[C@]2(COC(=O)NCCCCCC)CC[C@]3(C)[C@H](CC[C@@H]4[C@@]5(C)CCC(=O)C(C)(C)[C@@H]5CC[C@]43C)[C@@H]12 | > 30 µM | > 30 µM | > 30 µM | > 30 µM | > 30 µM | > 30 µM | > 30 µM
C=C(C)[C@@H]1CC[C@]2(COC(=O)NCCCC)CC[C@]3(C)[C@H](CC[C@@H]4[C@@]5(C)CCC(=O)C(C)(C)[C@@H]5CC[C@]43C)[C@@H]12 | > 30 µM | > 30 µM | > 30 µM | > 30 µM | > 30 µM | > 30 µM | > 30 µM
C=C(C)[C@@H]1CC[C@]2(COC(=O)NCC)CC[C@]3(C)[C@H](CC[C@@H]4[C@@]5(C)CC[C@H](O)C(C)(C)[C@@H]5CC[C@]43C)[C@@H]12 | > 30 µM | 8.8 µM | 4.6 µM | 12 µM | 12.5 µM | > 30 µM | 12.1 µM
C=C(C)[C@@H]1CC[C@]2(COC(=O)NCCC)CC[C@]3(C)[C@H](CC[C@@H]4[C@@]5(C)CCC(=O)C(C)(C)[C@@H]5CC[C@]43C)[C@@H]12 | > 30 µM | > 30 µM | > 30 µM | > 30 µM | > 30 µM | > 30 µM | > 30 µM
